Shown are actives, neighbours in structure and some others; about 3.6% of the full set was active somewhere.
T cruzi repl – blocks replication of Trypanosoma cruzi | inhibition, % (test concentration not listed) | 1.4% of 300,000 active | T. cruzi beta-gal in NIH3T3, luminescence, 90 h;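 active = mean inhibition across valid replicates above about 55%, limit read from the data; inconclusive = mean below that limit but half or more replicates reach it; inactive = mean below it, under half of replicates reach it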;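 also: signal also drops with host cell toxicity which is not excluded here; 0% = plate median of DMSO wells and 100% = zero luminescence signal; higher percent means less beta-gal luminescence so fewer parasites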
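System: Mouse NIH/3T3 fibroblasts infected with β-gal-expressing T. cruzi Tulahuen C4 | Quantity: NIH/3T3 cells, 5,000 per well | Reagent: 5000 reporter trypomastigotes per well | Dosing: Compound pinned at 50 nL/well, DMSO | Schedule: 3 h host attachment, then at least 90 h co-culture | Detection: GalScreen luminescence, 60 min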
PfHsp90 set2 – inhibits growth of yeast expressing Plasmodium falciparum Hsp90 | 0.32% of 310,000 active | S. cerevisiae expressing PfHsp90, BacTiter-Glo ATP, 48 h; yeast lacking PDR1 and PDR3 efflux regulators | inhibition, % at 9.4 µM;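 active = every replicate shows inhibition above about 80%, whatever the replicate mean, limit read from the data; inconclusive = mean inhibition reaches the set limit but some replicate falls short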;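 also: 0% = DMSO neutral controls and 100% = 20 µM radicicol positive controls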
SKKanGAS inh – SKKanGAS growth inhibition | S. pyogenes SKKanGAS, kanamycin growth, BacTiter-Glo, 6 h | inhibition, % at 7.5 µM | 1.3% of 300,000 active | AID 1662;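 active = mean replicate score, as percent of positive control median, at least 50; inconclusive = mean below 50 but one replicate at or above 50; inactive = mean and every replicate below 50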;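 also: strain carries kanamycin resistance gene driven by streptokinase promoter and grows in 40 µg/ml kanamycin; loss of luminescence reflects streptokinase promoter inhibition or plain growth inhibition; 0% = median of DMSO wells and 100% = positive control at its reference dose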
HIF activator – HIF pathway transcriptional activation; U2OS HRE-luciferase reporter, luminescence; normalized: DMSO 0%, desferrioxamine 100%; activation, % at 7.5 µM (by protocol); 0.32% of 300,000 active;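 active = mean activation of at least 10% of the iron chelator positive control signal, with at least half of replicates also reaching 10%; inconclusive = mean and replicate majority disagree about reaching 10%; inactive = mean and most replicates under 10%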
Beta apoptosis – blocks beta cell apoptosis. INS-1E cytokine-induced death, ATP luminescence, 48 h; percent of positive-control rescue, neutral wells zero. protection from apoptosis, % (test concentration not listed). 0.8% of 300,000 active. AID 435005;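 active = Every replicate reaches about 75%, or at least half do and their mean reaches it too, limit read from the data; inconclusive = At least half of replicates reach the limit but their mean does not; inactive = Under half of replicates reach the limit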;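 also: 0% = cytokine-treated negative control wells and 100% = positive control rescue; higher means more ATP so stronger rescue from cytokine killing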
CSC inhib – cancer stem cell inhibition; cancer stem cell-like cells viability, luminescence; inhibition, % at 7.5 µM; 1.1% of 300,000 active; in the data active = inhibition above about 75%; inconclusive = no clear call, values can overlap the other calls; tested in HMLE shEcad cells
Active calls of the source: *; u = inconclusive; x = no result given.

SMILES	T cruzi repl	PfHsp90 set2	SKKanGAS inh	HIF activator	Beta apoptosis	CSC inhib
COc1cc(/C(C)=C/c2ccccc2)c2c(c1)oc1ccccc12	-8	x	55*	0	0	x
CC(C)(C)c1ccc(C(=O)Nc2nnc(C3=COCCO3)o2)cc1	25	-2	80*	0	-1	41
Cc1cc(C)n(-c2nc(C)nc(NCc3ccccc3)n2)n1	-32	12	58*	0	7	-9
CCOC(=O)/C(=N\Nc1ccccc1Cl)N1CCN(C)CC1	24	8	0	0	-4	x
Cc1onc(-c2c(Cl)cccc2Cl)c1C(=O)N=C(N)N1CCCC1	-5	-6	3	28*	-2	5
COc1ccc(/C=N/n2c(=O)[nH]c3c([nH]c4ccc(C)cc43)c2=O)cc1CN1CCOCC1	4	4	0	0	x	x
COCCNC(=O)CN1C(=O)NC2(CCCc3cc(OC)ccc32)C1=O (centres undefined)	-8	0	0	-1	6	-8
O=C1c2ccccc2C(=O)c2[nH]c(=O)[nH]c21	15	-8	62*	1	x	x
Cn1c(CO)nc2c3ccccc3ccc21	-16	-13	-5	36*	4	6
OC(COc1ccc2ccccc2c1)Cn1ccnc1 (centres undefined)	48	2	11	0	x	x
COc1ccc(/C=C/c2cc(-c3ccc(C)cc3)o[n+]2C)cc1	59*	-26	4	0	116*	92*
COc1ccc(CCNC(=O)c2cc3c(=O)n4cccc(C)c4nc3n(Cc3ccco3)c2=N)cc1OC	39	6	5	0	105*	74
COc1ccc(CNc2ccc(Cl)cc2)cc1Cn1ccnc1	59*	19	19	1	6	66
COC1C(CO)OC(n2c3c(Cl)cccc3c3c4c(c5c6cccc(Cl)c6[nH]c5c32)C(=O)NC4=O)C(O)C1O (centres undefined)	x	-19	x	x	x	x
COc1ccc(OC)c(CN2CCN(C(=O)CCNC(=O)c3ccc(Br)cc3)CC2)c1	60*	x	-4	0	-6	-7
CC(C)N(C)S(=O)(=O)c1ccc(NC(=O)CSC(=S)N2CCCC2)cc1	-1	4	-4	1	2	-1
O=C(Nc1nc(-c2ccccn2)cs1)c1ccc2c(c1)OCCO2	49	1	83*	2	5	26
Cc1nc(N2CCCCC2)c2c(C)c(C(=O)Nc3ccccc3C(F)(F)F)sc2n1	49	22	9	0	-2	77*
O=C1N/C(=N/O)S/C1=C/c1cccnc1	-4	11	-2	0	-4	-8
O=C(Cc1cccc(NC(=O)C2CCCN(C(=O)C3CCC3)C2)c1)Nc1ccc(C(=O)N2CCCCC2)cc1 (centres undefined)	x	3	x	x	x	x
CC(C)COc1ccc(-c2cc(C(=O)NN)[nH]n2)cc1	-12	18	3	1	1	10
Clc1ccc(N(CC2CO2)CC2CO2)cc1 (centres undefined)	x	-7	x	x	x	x
CN1C2Cc3c(n(C)c4ccccc34)C1CC=C2CO (centres undefined)	x	x	x	x	-1	41
Cn1c(=O)n(C)c2cc(S(=O)(=O)N3CCN(c4ccccc4)CC3)ccc21	-2	-3	-7	0	-12	-3
CC(=O)NC(=O)c1ccc(-c2ccc(Cl)cc2)o1	-4	-15	4	1	-1	7
SMILES	T cruzi repl	PfHsp90 set2	SKKanGAS inh	HIF activator	Beta apoptosis	CSC inhib
Cc1nn2c(CN(C(=O)COc3ccccc3)c3ccccc3)nnc2c2ccccc12	11	-2	4	-1	4	6
Cc1csc(SCC(=O)Nc2nc(-c3ccccc3)cs2)n1	1	16	-5	1	-10	-12
NC(=S)N/N=C/c1cccc(O)c1O	-12	8	12	1	41	-6
CC[C@H]1CC2CN3CCc4c([nH]c5c([C@H]6C[C@H]7[C@H](CC)CN(C)[C@@H](Cc8c6[nH]c6ccccc86)[C@H]7C(=O)OC)c(OC)ccc45)C(C(=O)OC)(C2)C13	51	x	5	-1	49	103*
Oc1nc(Nc2ccc(F)cc2)sc1/C=C1\C=Nc2ccccc21	13	-3	55*	0	8	66
Cc1ccc(-c2csc(NC(=O)C3=COCCO3)n2)cc1	-6	25	-4	3	0	4
CCN(CC)S(=O)(=O)c1ccc(N2CCOCC2)c(NC(=O)c2ccc3ccccc3c2)c1	27	22	12	0	7	0
N#C/C(=C\c1c(F)cccc1Cl)c1nn(-c2ccccc2)c(-n2cccc2)c1C#N	41	-10	9	-1	45	94*
COc1cc(/C=C/C(=O)c2ccc3c(c2)OCO3)cc(Cl)c1O	-20	-30	22	0	-2	113*
O=C(N/N=C/c1c[nH]c2ccccc12)c1cc(-c2ccc(-c3ccccc3)cc2)n[nH]1	33	18	92*	1	19	-9
Nc1c(C(=O)Nc2ccc(S(=O)(=O)N3CCCC3)cc2)sc2nc3ccc(OC(F)(F)F)cc3cc12	39	-7	18	-5	98*	32
COc1cc(C)ccc1OCCCCNCc1ccccc1	26	1	0	1	6	-19
COc1cccc(-c2sc3ccccc3c2-c2ccc(OCCN3CCCC3)cc2)c1	x	22	x	x	5	104*
Nc1ccc2nc(N3CCOCC3)sc2c1	76*	-4	-5	-3	15	-5
O=S(=O)(c1cccc(F)c1)N1CCN(C(=S)NCc2ccccc2)CC1	10	-3	12	-1	-4	3
Cc1ccc(/C=C/c2ccc3cccc(O)c3n2)s1	5	-25	76*	4	9	40
NS(=O)(=O)c1ccc(N2N=C(c3ccc(Br)cc3)CC2c2ccc(F)cc2)cc1 (centres undefined)	53	-10	72*	0	-1	125*
O=C(Cn1cnc2ccccc2c1=O)NC1CCS(=O)(=O)C1 (centres undefined)	-2	-34	0	0	-3	-16
COc1cc(C(=O)NCC(c2cccs2)N2CCOCC2)cc(Br)c1OCc1ccccc1 (centres undefined)	x	51	x	x	20	30
NNC(=O)Cn1nc(Cc2ccccc2)n(N)c1=O	x	11	x	x	-3	10
COc1ccc(NS(=O)(=O)c2ccc(-c3coc(C)n3)cc2)cc1OC	-36	-14	-1	0	107*	0
COc1ccc(NC(=O)C2CC(=O)N(CCc3ccc(Cl)cc3)C2)cc1 (centres undefined)	-8	-28	-8	0	7	-15

Screening data as filed in PubChem.
